Assay results taken from ChEMBL document CHEMBL3779801, “Discovery of the Selective CYP17A1 Lyase Inhibitor BMS-351 for the Treatment of Prostate Cancer” (ACS Med Chem Lett, 2016).
pIC50: −log10 of the molar value.

Assays:
[1] = Tmax in one day castrated cynomolgus monkey at 1.5 mg/kg, po bid; type: ADME, organism-based, Macaca fascicularis; details: male, in vivo
How it was run: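 Castrated cynomolgus monkeys were studied over one day with oral BID dosing at time 0 and 8 h. Plasma levels were sampled at set time points over 1–24 h and reported as average ± standard deviation in nM, n = 4.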

[2] = Metabolic stability in cynomolgus monkey liver microsomes assessed as parent compound remaining at 0.5 uM incubated for 10 mins; type: ADME, Macaca fascicularis; details: read-out: Stability
How it was run: (§1)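 Compound at 0.5 μM was incubated with human, mouse or cynomolgus liver microsomes for 10 min.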

[3] = AUC in cynomolgus monkey plasma at 4 mg/kg, po after 0.25 to 45 hrs by LC-MS/MS analysis; type: ADME, organism-based, Macaca fascicularis; design: dose 4 mg/kg, time upper 45 hr, time lower 0.25 hr, route oral
How it was run: (§2)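 Cynomolgus monkeys were dosed orally from a solution formulation. Plasma parameters are given as mean ± standard deviation.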

[4] = Metabolic stability in mouse liver microsomes assessed as parent compound remaining at 0.5 uM incubated for 10 mins; type: ADME; details: read-out: Stability; how it was run: as §1
[5] = Volume of distribution at steady state in cynomolgus monkey plasma at 2 mg/kg, iv by LC-MS/MS analysis; type: ADME, organism-based, Macaca fascicularis; details: read-out: Vdss
How it was run: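 Cynomolgus monkeys were dosed intravenously. Plasma parameters are given as mean ± standard deviation.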

[6] = target: T1, Steroid 17-alpha-hydroxylase/17,20 lyase (Homo sapiens, UniProt P05093); assay: Inhibition of human CYP17A1 expressed in HEK293 cell microsomes using [3H]-pregnenolone as substrate incubated for 45 mins by scintillation proximity assay in presence of NADPH
T1 sequence (P05093 whole entry): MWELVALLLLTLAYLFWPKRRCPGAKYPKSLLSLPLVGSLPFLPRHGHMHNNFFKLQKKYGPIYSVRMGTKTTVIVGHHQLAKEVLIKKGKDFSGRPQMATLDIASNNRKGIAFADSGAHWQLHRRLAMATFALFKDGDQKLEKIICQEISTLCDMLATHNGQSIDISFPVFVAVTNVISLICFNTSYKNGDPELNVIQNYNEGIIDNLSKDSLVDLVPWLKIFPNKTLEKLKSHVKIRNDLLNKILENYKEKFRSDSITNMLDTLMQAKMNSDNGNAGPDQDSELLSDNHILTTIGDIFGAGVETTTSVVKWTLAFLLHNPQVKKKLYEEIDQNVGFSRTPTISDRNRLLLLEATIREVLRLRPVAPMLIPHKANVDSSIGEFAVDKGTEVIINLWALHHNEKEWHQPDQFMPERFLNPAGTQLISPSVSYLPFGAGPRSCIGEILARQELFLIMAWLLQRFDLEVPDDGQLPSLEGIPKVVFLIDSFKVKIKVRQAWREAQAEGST

[7] = target: T1, Steroid 17-alpha-hydroxylase/17,20 lyase; assay: Selectivity ratio of human CYP17A1 hydroxylase activity expressed in Escherichia coli using pregnenolone substrate to human CYP17A1 lyase activity expressed in HEK293 cell microsomes using [3H]-hydroxypregnenolone substrate
How it was run: (§3)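 Hydroxylase and lyase activities were run with different enzyme preparations, so the hydroxylase/lyase ratios are estimates.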

[8] = Inhibition of cynomolgus monkey CYP11B1 using hydroxy progesterone as substrate incubated for 120 mins by LC-MS method; design: species or system Macaca fascicularis
[9] = target: T1, Steroid 17-alpha-hydroxylase/17,20 lyase; assay: Inhibition of CYP17A1 in human adrenal microsomes using [3H]-pregnenolone as substrate incubated for 90 mins by scintillation proximity assay in presence of NADPH; design: species or system Adrenal gland
[10] = target: T2, Steroid 17-alpha-hydroxylase/17,20 lyase (Macaca fascicularis, UniProt Q2XVA1); assay: Inhibition of CYP17A1 in cynomolgus monkey adrenal microsomes using [3H]-pregnenolone as substrate incubated for 45 mins by scintillation proximity assay in presence of NADPH; design: species or system Adrenal gland
T2 sequence (Q2XVA1 whole entry): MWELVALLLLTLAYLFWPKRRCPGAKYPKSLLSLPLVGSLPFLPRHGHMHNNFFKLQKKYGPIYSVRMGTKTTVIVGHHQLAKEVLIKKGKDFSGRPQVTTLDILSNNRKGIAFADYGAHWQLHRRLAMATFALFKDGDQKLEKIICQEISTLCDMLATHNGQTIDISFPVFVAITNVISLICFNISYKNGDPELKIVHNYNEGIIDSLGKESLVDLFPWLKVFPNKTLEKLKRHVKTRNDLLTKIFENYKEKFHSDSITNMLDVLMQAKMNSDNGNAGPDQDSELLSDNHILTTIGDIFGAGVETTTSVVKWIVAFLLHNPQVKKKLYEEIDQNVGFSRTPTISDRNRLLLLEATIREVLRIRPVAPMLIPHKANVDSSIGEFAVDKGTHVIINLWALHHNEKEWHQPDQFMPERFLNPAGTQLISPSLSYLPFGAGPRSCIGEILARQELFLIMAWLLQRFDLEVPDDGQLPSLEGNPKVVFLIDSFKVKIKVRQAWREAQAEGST

[11] = Intrinsic permeability from apical to basolateral side in human Caco2 cells; type: ADME, cell-based; details: Caco-2
[12] = Tmax in cynomolgus monkey plasma at 4 mg/kg, po after 0.25 to 45 hrs by LC-MS/MS analysis; type: ADME, organism-based, Macaca fascicularis; how it was run: as §2
[13] = target: T2, Steroid 17-alpha-hydroxylase/17,20 lyase; assay: Selectivity ratio of cynomolgus monkey CYP17A1 hydroxylase activity using pregnenolone substrate to cynomolgus monkey CYP17A1 lyase activity using [3H]-hydroxypregnenolone substrate; how it was run: as §3
[14] = system: Cynomolgus monkey; assay: Free plasma concentration in cynomolgus monkey plasma at 1 mg/kg, po by LC-MS/MS analysis; type: ADME, organism-based, Macaca fascicularis; details: in vivo

Tmax [1]: 1 h | remaining at 10 min, 0.5 µM [2]: 83% | AUC [3]: 12.3 µM·h | remaining at 10 min, 0.5 µM [4]: 66% | Vd [5]: 4.4 L/kg | pIC50 [6]: 7.72 | pIC50 [8]: < 5.12 | pIC50 [9]: 7.70 | pIC50 [10]: 8.70 | Papp A→B [11]: 40 ×10⁻⁶ cm/s | Tmax [12]: 1.3 h | Cp(f) [14]: 80 nM
Compound: Cc1ccncc1-c1cccc2c1ncn2CC(F)(F)F
Selectivity ratio [7]: 10 | Selectivity ratio [13]: 11
